Bioassay records (PubChem BioAssay)
Sampled rows, rich in hits. Any-hit rate of the full collection: about 4.3%.
Lipid droplet = inhibitors of hepatocyte lipid droplet formation, primary screen, imaging, high-throughput imaging, BODIPY stain; AML12 mouse hepatocytes, oleate lipid droplets; inhibition, % at 6.5 µM; 0.4% of 240,000 active; AID 1656, 2009;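 active = lipid droplet intensity inhibited by at least 50%, with more than 500 cells counted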
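Material: mouse AML12 hepatocyte cell line, fixed after treatment; Timing: compound with oleate, overnight; Technique: high-content imaging of BODIPY-stained droplets and DAPI nuclei; Probe or stimulus: oleate, 100 µM final; Dosing: compound at 6.5 µM only.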
SR-BI DiI inh = inhibitors of SR-BI mediated HDL lipid uptake, primary screen, ldlA[mSR-BI] cells, fluorescence, single point | Scavenger receptor class B member 1 (Mus musculus), Q61009 | ldlA[mSR-BI] CHO cells, DiI-HDL uptake fluorescence, 3 h | inhibition, % at 12.5 µM | 0.96% of 320,000 active;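 active = mean replicate inhibition of at least 70% and a set share of replicates each scoring 70 or more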;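 note: 0% = median of neutral control wells and 100% = median of positive control wells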
Target sequence (Q61009 whole entry, looked up): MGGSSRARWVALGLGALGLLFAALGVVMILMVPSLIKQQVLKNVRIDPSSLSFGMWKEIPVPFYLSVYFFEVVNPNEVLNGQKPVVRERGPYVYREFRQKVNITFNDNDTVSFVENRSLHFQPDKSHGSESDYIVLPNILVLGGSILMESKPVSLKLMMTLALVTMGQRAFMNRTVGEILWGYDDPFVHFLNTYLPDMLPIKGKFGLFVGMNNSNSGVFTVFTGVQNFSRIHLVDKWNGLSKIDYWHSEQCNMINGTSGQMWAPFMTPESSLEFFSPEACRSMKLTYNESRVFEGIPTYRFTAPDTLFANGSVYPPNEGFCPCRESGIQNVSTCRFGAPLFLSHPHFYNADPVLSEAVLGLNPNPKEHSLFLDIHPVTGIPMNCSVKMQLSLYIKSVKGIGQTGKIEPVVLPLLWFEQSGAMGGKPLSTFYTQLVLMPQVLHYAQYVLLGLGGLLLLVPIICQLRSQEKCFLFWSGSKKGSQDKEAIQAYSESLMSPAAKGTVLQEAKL
Yeast superoxide = reduction of superoxide in aged yeast, primary screen, HTS. 0.18% of 330,000 active. S. cerevisiae aged cells, superoxide DHE fluorescence; stronger effect = lower value. superoxide response (% of plate mean), % at 10 µM;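 active = superoxide response under a set limit, about three screen SD below normal, cut at about 65% in these data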;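 note: yeast aged for seven days with compound at 30 °C before DHE staining; 100% = average MFI of all compound-treated wells on the plate with controls excluded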
AHR activator = AHR activators, primary screen, cell-based, luminescence, luciferase reporter, human; AHR-responsive luciferase reporter cells; activation, % at 5 µM; 2.5% of 320,000 active; AID 2796, 2010; in the data active = activation above about 47%;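 note: 0% = vehicle wells and 100% = reference agonist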
SR-BI DiI-HDL act = activators of SR-BI mediated DiI-HDL uptake, primary screen, ldlA[mSR-BI] CHO cells, DiI fluorescence; 3 h; 100 = double the neutral-control signal; activation, % at 12.5 µM; 0.096% of 320,000 active;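 active = mean replicate activation of at least 60% and every replicate at or above 60%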;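 note: 0% = median plate neutral-control signal and 100% = twice that signal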
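Material: SR-BI-overexpressing, LDLR-lacking CHO cells | Dosing: Single compound concentration, delivered by pin transfer | Probe or stimulus: Labelled HDL, 10 µg/mL | Signal: Bottom-read cell fluorescence after medium removal, ex 550/em 595 nm | Schedule: 3 h, 37 °C | Evaluation: HDL uptake via cellular fluorescence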
SMARCA2 activ = SMARCA2 (BRM) function activators, primary screen, cell-based, luminescence, high throughput | MG213 cells, MMTV-luciferase reporter, dexamethasone, overnight | activation, % at 9.1 µM | 1% of 370,000 active | AID 652017, 2013; in the data active = activation above about 7.8%;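 note: 0% = vehicle wells and 100% = reference activator wells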
Hep lipid conf = hepatocyte lipid droplet accumulation inhibitors, confirmation, imaging, AML12 mouse hepatocytes, single concentration, high-content. BODIPY lipid droplet imaging; droplets induced with 100 µM oleic acid. shares compounds with Lipid droplet. 65% of 870 active. AID 463183, 2010. inhibition, % at 5.2 µM;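 active = inhibition of lipid droplet metric at least 50%, with more than 300 cells in each of four replicates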;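 note: plate controls were DMSO with oleic acid for no effect and 5 µM Triacsin-C for full effect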
AML12 tox img = AML12 hepatocyte cytotoxicity, counter-screen for hepatic lipid droplet formation project, imaging, DAPI nuclear morphology imaging | AML12 mouse hepatocytes; stronger effect = higher value; cells fed 100 µM oleate overnight | 3% of 870 active | z-score at 5 µM | shares compounds with Lipid droplet | AID 463200, 2010; in the data active = z-score above about 6.3;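 note: compound exposure lasted overnight at 37 °C before fixation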
AML12 tox ATP = AML12 hepatocyte cytotoxicity, confirmation, cytotoxicity control for hepatic lipid droplet formation project, cell-based, single concentration. 530 tested, under 10 active. AML12 mouse hepatocyte viability, ATP luminescence; cells loaded with 100 µM oleic acid. cytotoxicity, % at 50 µM. shares compounds with Lipid droplet. AID 463219, 2010;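 active = cytotoxicity above 50% in each of four replicates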;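 note: compound exposure lasted overnight at 37 °C before the ATP read; 0% = DMSO-treated cells and 100% = wells with no cells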
Superoxide pick = superoxide lowering in aged yeast cells, confirmation, cherry picked compounds; shares compounds with Yeast superoxide; S. cerevisiae aging, superoxide DHE fluorescence; stronger effect = lower value; superoxide response (% of plate), % at 10 µM; 1% of 850 active; AID 434994, 2010;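 active = superoxide signal below 65% of the plate average of sample wells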;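 note: cells aged with compound for 7 days at 30 degrees C before staining; 100% equals mean DHE fluorescence of all compound wells on the plate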
DHE fluor count = DHE quenching or ROS scavenging interference in aged yeast, artefact control for yeast caloric restriction mimetic project, S. cerevisiae BY4741, flow cytometry; shares compounds with Yeast superoxide; 850 tested, under 10 active; fluorescence response, % at 10 µM; DHE fluorescence; stronger effect = lower value;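 active = fluorescence response below 15%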;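 note: percent of the mean fluorescence averaged over all compound wells on the plate; lower means stronger quenching of DHE signal or ROS scavenging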
AHR act confirm = AHR activators, confirmation, cell-based, luminescence, luciferase reporter, human; shares compounds with AHR activator; human cells, AHR-responsive luciferase reporter; activation, % at 9 µM; 87% of 2,300 active; AID 2845, 2010; in the data active = activation above about 49%;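 note: HepG2 hepatoma cells carrying a DRE-driven firefly luciferase reporter; 0% = vehicle wells and 100% = reference agonist wells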
PXR counter = human PXR activators, counter-screen for AHR activator project, cell-based, luciferase luminescence; shares compounds with AHR activator; 88% of 2,300 active; AID 434939, 2010; cell-based PXR reporter; activation, % at 11.6 µM; in the data active = activation above about 11%;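 note: human hepatoma DPX-2 cells expressing full-length human PXR; 0% = DMSO and 100% = reference agonist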
SMARCA2 conf = SMARCA2 (BRM) function activators, confirmation, cell-based, luminescence, triplicate; activation, % at 9.1 µM; MG213 cells, MMTV-luciferase with dexamethasone, overnight; MG213 cells expressing E1A, Rb sequestered; DMSO wells 0%, reference activator 100%; shares compounds with SMARCA2 activ; AID 652260, 2013; 30% of 3,500 active;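 active = activation above its plate's cutoff, the mean activation of tested wells plus 3 SD, cut at about 7.9% in these data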
VP16 Luc act = GAL4-VP16 luciferase reporter activation, counter-screen for SMARCA2 (BRM) activator project, cell-based, pG5luc, luminescence, high throughput; HEK293 GAL4-VP16 pG5luc reporter; scaled: DMSO wells 0%, SAHA wells 100%; shares compounds with SMARCA2 activ; activation, % at 9.1 µM; AID 686939, 2013; 41% of 3,500 active;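 active = activation above the solvent-only control well mean plus 3 SD, averaged across control plates, cut at about 5.2% in these data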
Starred values were filed as active, the others as inactive; x = no result given.

SMILES | Lipid droplet | SR-BI DiI inh | Yeast superoxide | AHR activator | SR-BI DiI-HDL act | SMARCA2 activ | Superoxide pick | DHE fluor count | others
COCCCN1C(=O)N(c2ccccc2)C(=O)C1CC(=O)Nc1ccc(F)cc1 (configuration not stated) | -1 | -8 | 62* | 0 | 8 | 0 | 95 | 90
CSc1nnc(-c2ccccc2SC)o1 | 21 | 8 | 109 | -2 | -8 | 2 | x | x
CCn1c2ccccc2c2cc(NC(=O)C(C)C)ccc21 | x | 19 | 90 | 37 | -19 | -1 | 107 | 104
CCOC(=O)NC(=O)/C(C#N)=N\Nc1cccc(OC)c1 | -12 | -15 | 102 | 1 | 15 | -2 | 122 | 124
CCOC(=O)Cc1csc(N/N=C/c2cccc([N+](=O)[O-])c2)n1 | -16 | 23 | 105 | -6 | -23 | -4 | x | x
O=C(CNSc1ccc([N+](=O)[O-])cc1[N+](=O)[O-])OCc1ccccc1 | x | x | x | x | x | 0 | x | x
COCCN1Cc2cc(C(=O)OC)c3c(c2C1=O)c1cc(OC)ccc1n3C(=O)c1ccccc1 | x | x | x | x | x | -5 | x | x
CN(CC(O)Cn1c2ccccc2c2ccccc21)S(C)(=O)=O (configuration not stated) | -7 | -23 | 101 | 17 | 23 | 1 | 101 | 97
CCOc1ccc2c(c1)C(C)=CC(C)(C)N2 | x | 4 | 65* | -1 | -4 | -1 | 103 | 90
COCc1nnc(NC(=O)c2ccc(S(=O)(=O)N3CCOCC3)cc2)o1 | -12 | -11 | 103 | 3 | 11 | -1 | 118 | 117
Cc1cccc(Cn2cc(COC(=O)N(C)Cc3ccccc3)nn2)c1 | x | x | x | x | x | -4 | x | x
CCCCc1cc(=O)oc2cc(OCC(=O)N3CCC(C(=O)O)(c4ccccc4)CC3)ccc12 | -3 | 6 | 64* | 1 | -6 | 2 | 113 | 95
CN1C(=O)c2cc(NC(=O)Cc3ccccc3)ccc2OC[C@H]2O[C@H](CC(=O)O)CC[C@H]21 | x | x | x | x | x | -1 | x | x
COc1cccc(N=Nc2ccc3ccccc3c2O)c1 | 75* | 72* | 94 | 78* | -72 | 8.0* | x | x | Hep lipid conf=70;AML12 tox img=-0.23;AML12 tox ATP=61*;SMARCA2 conf=3;VP16 Luc act=5.6*
CCCn1cnc2c(SCc3ccccn3)nc(N)nc21 | x | -10 | x | x | 10 | 4 | x | x
CCc1nc(-c2cc3ccc(C)cc3[nH]c2=O)no1 | 1 | -1 | 76 | 1 | 1 | 3 | x | x
COc1ccc2nc(SCC(=O)N3CC(=O)Nc4ccccc43)c(C#N)cc2c1 | -2 | 18 | 99 | 43 | -18 | 3 | x | x
Cc1ccc(C(=O)N2O[C@]34C=C[C@]25C[C@@H](O)CC[C@]5(C)C3CC[C@]2(C)[C@@H]([C@H](C)/C=C/[C@H](C)C(C)C)CC[C@H]24)cc1 (some centres not stated) | x | x | x | x | x | 6 | x | x
CCN(CC)S(=O)(=O)N1CCC(C(=O)NC2CCCC2)CC1 | x | -21 | 64* | 0 | 21 | -3 | 119 | 117
O=C(Nc1ccccc1)C(=O)Nc1cccnc1 | 11 | 5 | 114 | -5 | -5 | 4 | x | x
CCc1cccc(C)c1NC(=O)COC(=O)c1ccc2c(c1)S(=O)(=O)c1ccccc1C2=O | 2 | -14 | 59* | 0 | 14 | -2 | 94 | 96
CCCNC(=O)CSc1nnc(-c2ccc(F)cc2)o1 | -3 | -6 | 127 | 0 | 6 | -1 | 117 | 100
Cc1cc(C)c2nc(SCC(=O)N3CC(=O)Nc4ccccc43)c(C#N)cc2c1 | 163* | 22 | 99 | 92* | -22 | 3 | x | x | Hep lipid conf=-307;AML12 tox img=22*;AHR act confirm=76*;PXR counter=77*
CCOC(=O)[C@]12CCCCC/C=C\1N(Cc1ccc(OC)cc1)C(=O)[C@H]2CC(=O)NCc1ccc(OC)c(OC)c1 | x | x | x | x | x | -4 | x | x
C(=N\Nc1nncc2ccccc12)/c1cccnc1 | x | x | x | x | x | 0 | x | x
CCc1nonc1NC(=O)c1oc2c(C)c(C)ccc2c1C | 0 | 1 | 43* | 5 | -1 | -4 | 98 | 89
c1ccc2nc3ccccc3nc2c1 | -13 | 1 | 64* | 12 | -1 | 3 | 67 | 94
Oc1c(N=Nc2ccc(F)cc2)ccc2ccccc12 | 71* | 22 | 99 | 73* | -22 | 11* | x | x | Hep lipid conf=96*;AML12 tox img=1;AML12 tox ATP=64*;SMARCA2 conf=4;VP16 Luc act=8.6*
